Experimental data reported in publication PMC6726451 (Science Advances, 2019).
Values joined by “and” are separate entries in the source; they are usually repeats but may differ in a detail not shown here. Equal values may be shown once.

Columns and labels:
TtClpP [1] = target: T1, TtClpP (Thermus thermophilus, UniProt Q5SKM8); test: TAMRA-FP labeling of TtClpP active-site serines; type: biochemical; details: TAMRA-FP 5 μM, TtClpP 1 mg/ml, bortezomib 100 μM
TtClpP [2] = target: T1, TtClpP; test: MAS solid-state NMR chemical shift perturbations; type: binding; details: 10 mM bortezomib, sedimented TtClpP
TtClpP [3] = target: T1, TtClpP; test: Solution-state methyl NMR of Ile-δ1-CH3-labeled TtClpP; type: binding; details: 2 mM bortezomib, TtClpP 250 μM, 60°C
In short: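 Uniformly 2H,15N-labelled TtClpP carrying Ile-δ1-13CH3 labels, and its S97A mutant, were used. Protein was expressed in D2O and refolded from urea-solubilised inclusion bodies by NiNTA and SEC. Protein (250 μM) was mixed with 2 mM test compound or the DMSO equivalent in 100 mM tris (pH 8.5), 100 mM NaCl and 5% glycerol. 2D SOFAST-methyl-TROSY spectra were recorded at 700 MHz and 60°C, for 10–120 min per sample.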

TtClpP [4] = target: T1, TtClpP; test: FtsZ degradation by TtClpP, SDS-gel electrophoresis; type: biochemical; details: 200 μM and 2 mM bortezomib, 37°C, TtClpP 1 μM complex
In short: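 Purified intrinsically disordered E. coli FtsZ (20 μM) was incubated at 37°C with TtClpP14 (1 μM) and the stated test-compound concentrations. Aliquots were withdrawn at set time points and resolved on a 15% SDS gel to follow FtsZ loss.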

EcClpP = EcClpP (Escherichia coli, UniProt P0A6G7); test: EcClpP peptidase activity, PKMamc degradation; type: biochemical
In short: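 Purified E. coli ClpP was mixed in 50 mM Hepes (pH 7.6) and 50 mM NaCl with the fluorogenic tripeptide PKMamc (100 μM working concentration) and test compound, or a matching DMSO volume. AMC release was read at 340-nm excitation and 462-nm emission at defined intervals. An apparent IC50 was derived from peptidase activity.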

MtbClpXP1P2 complex = details: in vivo cell screen; cited from earlier work
proteasome = details: cited from earlier work
TtClpP with TtClpX = TtClpP with TtClpX (Thermus thermophilus, UniProt Q5SKM8); test: TtClpP peptidase activity in the presence of TtClpX; type: biochemical
In short: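 N-terminally truncated TtClpX and TtClpP were expressed in E. coli BL21RIL and purified by NiNTA and SEC. Concentrations are given as hexamer and tetradecamer. TtClpP (0.1 μM complex) was mixed with TtClpX at varying ClpX6/ClpP14 molar ratios in 50 mM Hepes (pH 7.6) and 50 mM NaCl, without or with 10 μM test compound. PKMamc hydrolysis was read at 340/462 nm, at 60°C unless otherwise indicated. The ratio giving half-maximal activation was derived from activation plotted against molar ratio.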

MtbClpP1P2 complex [5] = target: T2, MtbClpP1P2 complex (Mycobacterium tuberculosis, UniProt P9WPC3+P9WPC5); test: MtbClpP1P2 peptidase activity; type: biochemical
TtClpP [6] = target: T1, TtClpP; test: FITC-casein degradation by TtClpP; type: biochemical; details: TtClpP 0.1 μM complex
In short: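 FITC-casein, passed over a G25 column to remove free fluorescein, was used at 0.15 μM with TtClpP14 (0.1 μM). Test compound was added at a range of concentrations. Fluorescence rise was monitored at 440-nm excitation, 509-nm emission and 495-nm cutoff. Initial degradation rates after temperature equilibration were plotted against compound concentration.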

S97A TtClpP = S97A TtClpP (Thermus thermophilus, UniProt Q5SKM8, S97A); type: binding; details: 2 mM bortezomib, S97A TtClpP 250 μM, 60°C
TtClpP [7] = target: T1, TtClpP; test: Dynamic light scattering, hydrodynamic radius of TtClpP; details: 5 mM bortezomib; for hydrodynamic radius Rhyd of TtClpP: TtClpP 3 μM
In short: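 TtClpP (3 μM) was measured in 100 mM tris (pH 8.5), 100 mM NaCl and 5% glycerol, with no additive or with 5 mM bortezomib added, at 25° or 45°C. Each condition was run in triplicate, three times for each of two TtClpP samples. Hydrodynamic radius is the average of these replicates.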

TtClpP [8] = target: T1, TtClpP; test: Isothermal titration calorimetry fitted to the MWC model; type: binding
In short: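 TtClpP (10 μM, cell) was titrated with test compound (1.4 mM, syringe) in 50 mM Hepes (pH 7.6) and 50 mM NaCl at 25°, 35° and 45°C. Solutions were degassed. Each run used 19 injections 150 s apart with stirring at 750 rpm, in replicates. Integrated heats were fitted by nonlinear least squares to an MWC model with 14 identical single-site subunits. The fit gave KR, KT, γ, enthalpies and active fraction N.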

TtClpP [9] = target: T1, TtClpP; test: TtClpP peptidase activity, PKMamc degradation; type: biochemical; details: Fig. 1B
MtbClpP1P2 complex [10] = target: T2, MtbClpP1P2 complex; details: cited from earlier work
[11] = 35°C, absolute error 0.3 kcal/mol
[12] = 45°C, absolute error 0.3 kcal/mol

O=c1oc(Cl)c(Cl)c2ccccc12 [DCC, dichloroisocoumarin]
TAMRA-FP labeling of TtClpP (TtClpP [1]): reduced the amount of TAMRA bound to ClpP

CC(C)C[C@H](NC(=O)[C@H](Cc1ccccc1)NC(=O)c1cnccn1)B(O)O [bortezomib]
chemical shift perturbations on addition of bortezomib (TtClpP [2]): bortezomib interacts with the active site | binding to wild-type TtClpP by spectral changes (TtClpP [3]): unambiguously confirms binding | TAMRA-FP labeling of TtClpP (TtClpP [1]): failed to observe any increase of TAMRA-FP labeling | FtsZ degradation by TtClpP (TtClpP [4]): degradation of FtsZ was observed | IC50 (EcClpP): 1.6 µM | effect on GFPssrA degradation by the MtbClpXP1P2 complex (MtbClpXP1P2 complex): inhibitor of GFPssrA degradation | affinity for the chymotrypsin-like sites of the proteasome (proteasome): nanomolar affinity | effect on the chymotrypsin site of the proteasome (proteasome): inhibits efficiently | effect on the trypsin site of the proteasome (proteasome): paradoxical activation | effect on TtClpP peptidase activity in the presence of ClpX (TtClpP with TtClpX; bortezomib 10 μM, PKM-amc 100 μM): acted as an inhibitor | ClpX6/ClpP14 ratio at half-maximal peptidase activity (TtClpP with TtClpX; bortezomib-loaded TtClpP, bortezomib 10 μM): 2.4 ± 0.3 and 2.4 | TtClpX6 concentration at half-maximal activation (TtClpP with TtClpX; in the presence of bortezomib, ratio 2.4): 120 nM | effect on MtbClpP1P2 peptidase activity (MtbClpP1P2 complex [5]): could also activate the peptidase activity of the MtbClpP1P2 complex | concentration dependence of FITC-casein degradation activation (TtClpP [6]): linear and no reduction of the activation was observed up to 100 μM | effect on FITC-casein degradation (TtClpP [6]; FITC-casein 0.15 μM): a striking activation was observed | spectral changes of the S97A mutant (S97A TtClpP): no spectral changes were observed | increase in Rhyd of TtClpP on addition of bortezomib (TtClpP [7]): approximately 8 Å | hydrodynamic radius Rhyd of TtClpP (TtClpP [7]; 25°C): 6.673 ± 0.192 nm and 6.67 nm | hydrodynamic radius Rhyd of TtClpP (TtClpP [7]; 45°C): 6.702 ± 0.176 nm | KT, association constant for the tense state (TtClpP [8]; 25°C): No apparent cooperativity | N, fraction of active or binding-competent protein (TtClpP [8]; 25°C): 0.97 | ΔHT, binding enthalpy of the T state (TtClpP [8]; 25°C): No apparent cooperativity | ΔHγ, conformational enthalpy between R and T conformations (TtClpP [8]; 25°C): No apparent cooperativity | γ, equilibrium constant between R and T conformations in the absence of the ligand (TtClpP [8]; 25°C): No apparent cooperativity | ΔHR, binding enthalpy of the R state (TtClpP [8]; 25°C, absolute error 0.3 kcal/mol): -0.5 kcal/mol | N, fraction of active or binding-competent protein (TtClpP [8]; 35°C): 0.97 | ΔHR, binding enthalpy of the R state (TtClpP [8]; [11]): -0.9 kcal/mol | ΔHT, binding enthalpy of the T state (TtClpP [8]; [11]): -0.1 kcal/mol | ΔHγ, conformational enthalpy between R and T conformations (TtClpP [8]; [11]): -0.3 kcal/mol | KT, association constant for the tense state (TtClpP [8]; 35°C, relative error 30%): 28000 M⁻¹ | γ, equilibrium constant between R and T conformations in the absence of the ligand (TtClpP [8]; 35°C, relative error 30%): 3.3 | N, fraction of active or binding-competent protein (TtClpP [8]; 45°C): 1.00 | ΔHR, binding enthalpy of the R state (TtClpP [8]; [12]): -1.5 kcal/mol | ΔHT, binding enthalpy of the T state (TtClpP [8]; [12]): -0.3 kcal/mol | ΔHγ, conformational enthalpy between R and T conformations (TtClpP [8]; [12]): -0.2 kcal/mol | KR, association constant for the relaxed state (TtClpP [8]; 45°C, relative error 30%): 65000 M⁻¹ | KT, association constant for the tense state (TtClpP [8]; 45°C, relative error 30%): 25000 M⁻¹ | Kd (TtClpP [8]; Kd,R = KR^−1, R state, higher affinity): 15 µM | Kd (TtClpP [8]; Kd,T = KT^−1, T state, lower affinity): 40 µM | free bortezomib concentration at the R↔T crossover point (TtClpP [8]; R and T equally populated, MWC model): around 2 μM

NC(N)=O [urea]
TAMRA-FP labeling of TtClpP (TtClpP [1]): reduced the amount of TAMRA bound to ClpP

Bz-LL
activation of TtClpP peptidase activity compared with bortezomib (TtClpP [9]): capable to activate TtClpP, albeit with lower efficiency | activation of MtbClpP1P2 (MtbClpP1P2 complex [10]): most potent of these activators in Mtb
